Reference: ChEMBL document CHEMBL1944602, “Synthesis and biological characterisation of sirtuin inhibitors based on the tenovins” (Bioorg Med Chem, 2012)
Activity calls are given as the source filed them. No cut-off for these calls is given here.

Legend:
[1] = molecular target: T1, NAD-dependent protein deacetylase sirtuin-1 (Homo sapiens) (UniProt Q96EB6); assay: Inhibition of recombinant human SitT1 at 60 uM by Fluor de Lys fluorescence assay
T1 sequence (whole entry): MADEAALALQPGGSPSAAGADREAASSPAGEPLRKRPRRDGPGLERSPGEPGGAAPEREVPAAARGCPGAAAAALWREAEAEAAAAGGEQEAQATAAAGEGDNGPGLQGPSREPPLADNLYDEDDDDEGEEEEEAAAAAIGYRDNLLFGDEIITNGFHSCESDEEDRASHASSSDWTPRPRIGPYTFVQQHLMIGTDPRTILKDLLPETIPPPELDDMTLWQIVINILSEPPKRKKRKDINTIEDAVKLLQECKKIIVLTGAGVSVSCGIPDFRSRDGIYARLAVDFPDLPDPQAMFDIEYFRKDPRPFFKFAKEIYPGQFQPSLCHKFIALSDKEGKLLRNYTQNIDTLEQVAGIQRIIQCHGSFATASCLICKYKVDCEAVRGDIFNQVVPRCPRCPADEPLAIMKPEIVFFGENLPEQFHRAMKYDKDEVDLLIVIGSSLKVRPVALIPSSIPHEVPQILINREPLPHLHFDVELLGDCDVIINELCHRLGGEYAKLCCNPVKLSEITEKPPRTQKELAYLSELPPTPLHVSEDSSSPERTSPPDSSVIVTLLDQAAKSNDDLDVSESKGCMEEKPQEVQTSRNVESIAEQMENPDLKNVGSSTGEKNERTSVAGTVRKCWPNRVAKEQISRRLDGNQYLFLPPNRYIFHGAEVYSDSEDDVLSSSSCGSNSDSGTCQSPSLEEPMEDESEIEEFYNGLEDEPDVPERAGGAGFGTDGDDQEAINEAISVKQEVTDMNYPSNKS
How it was run: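 Human recombinant SirT1 deacetylation measured with the Fluor de Lys fluorescence kit at a fixed 60 µM inhibitor. Tested on two separate occasions; percent inhibition reported as a mean weighted to the standard error.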

[2] = molecular target: T2, NAD-dependent protein deacetylase sirtuin-2 (Homo sapiens, UniProt Q8IXJ6); assay: Inhibition of recombinant human SitT2 by Fluor de Lys fluorescence assay
T2 sequence (Q8IXJ6 whole entry): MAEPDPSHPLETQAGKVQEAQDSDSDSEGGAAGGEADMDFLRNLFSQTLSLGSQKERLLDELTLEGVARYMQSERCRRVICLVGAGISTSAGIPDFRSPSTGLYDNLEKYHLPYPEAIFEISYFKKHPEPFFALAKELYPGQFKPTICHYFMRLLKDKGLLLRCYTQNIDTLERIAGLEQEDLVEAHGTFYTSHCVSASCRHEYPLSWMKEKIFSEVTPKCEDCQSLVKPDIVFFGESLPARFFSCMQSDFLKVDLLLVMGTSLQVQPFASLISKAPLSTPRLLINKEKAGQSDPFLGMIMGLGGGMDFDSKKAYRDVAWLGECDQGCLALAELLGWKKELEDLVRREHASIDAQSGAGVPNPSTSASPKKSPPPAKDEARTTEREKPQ

[3] = molecular target: T3, NAD-dependent protein deacetylase sirtuin-1 (Homo sapiens, UniProt Q96EB6); assay: Inhibition of recombinant human SitT1 by Fluor de Lys fluorescence assay
T3 sequence (Q96EB6 whole entry): T1 sequence (whole entry)

[4] = molecular target: T1, NAD-dependent protein deacetylase sirtuin-1 (Homo sapiens); assay: Inhibition of SirT1 assessed as increase in p53 expression in human MCF7 cells at 2 uM after 6 hrs by Western blotting; type: cell-based
How it was run: (§1)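 MCF-7 cells grown in DMEM with 10% FCS and gentamycin, seeded at 2 × 10⁵ per well on collagen-coated plates and incubated 42 h at 37 °C in 5% CO2. Compound in DMSO was added for 6 h. Lysis in LDS buffer, protein equalised by BCA, 4–12% bis-tris SDS-PAGE, PVDF blot. Total p53 detected with DO.1, PCNA as loading control, ECL detection. Scored semi-quantitatively against untreated level.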

[5] = molecular target: T1, NAD-dependent protein deacetylase sirtuin-1 (Homo sapiens); assay: Inhibition of SirT1 assessed as increase in p53 expression in human MCF7 cells at 10 uM after 6 hrs by Western blotting; type: cell-based; how it was run: as §1
[6] = Solubility of the compound in water by UV spectrophotometry; type: physicochemical
How it was run: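 Extinction coefficient from absorbance at 273 nm of a 7-point 2-fold dilution series in acetonitrile; DMSO used first where needed. Coefficient taken from the slope of absorbance against molar concentration. Used to find the actual concentration of a nominal 100 µM aqueous solution made from 40 mM DMSO stock.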

[7] = molecular target: T1, NAD-dependent protein deacetylase sirtuin-1 (Homo sapiens); assay: Inhibition of SirT1 assessed as increase in p53 expression in human MCF7 cells at 5 uM after 6 hrs by Western blotting; type: cell-based; how it was run: as §1
[8] = molecular target: T1, NAD-dependent protein deacetylase sirtuin-1 (Homo sapiens); assay: Inhibition of SirT1 in human ARN8 cells assessed as p53 activation at 10 uM by beta-galactosidase reporter gene assay; type: cell-based
How it was run: (§2)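 p53-dependent transcription measured with a beta-galactosidase reporter in ARN8 cells, run in triplicate. Read-out is the ratio of signal in treated cells to DMSO-control cells, given to 2 significant figures; a positive or negative activity call is also recorded.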

[9] = Cytotoxicity against human H1299 cells at 30 uM; type: cell-based; settings: nci-h1299, 30 µM
[10] = Cytotoxicity against human H1299 cells at 20 uM; type: cell-based; settings: nci-h1299, 20 µM
[11] = Cytotoxicity against human ARN8 cells at 20 uM; type: cell-based; settings: arn8, 20 µM
[12] = molecular target: T1, NAD-dependent protein deacetylase sirtuin-1 (Homo sapiens); assay: Inhibition of SirT1 in human ARN8 cells assessed as p53 activation at 10 uM by beta-galactosidase reporter gene assay relative to control; type: cell-based; how it was run: as §2
[13] = molecular target: T1, NAD-dependent protein deacetylase sirtuin-1 (Homo sapiens); assay: Inhibition of SirT1 in human ARN8 cells assessed as p53 activation at 5 uM by beta-galactosidase reporter gene assay relative to control; type: cell-based; how it was run: as §2
[14] = molecular target: T1, NAD-dependent protein deacetylase sirtuin-1 (Homo sapiens); assay: Inhibition of SirT1 in human ARN8 cells assessed as p53 activation at 20 uM by beta-galactosidase reporter gene assay relative to control; type: cell-based; how it was run: as §2
[15] = molecular target: T1, NAD-dependent protein deacetylase sirtuin-1 (Homo sapiens); assay: Inhibition of SirT1 in human ARN8 cells assessed as p53 activation at 5 uM by beta-galactosidase reporter gene assay; type: cell-based; how it was run: as §2
[16] = Drug metabolism in human H1299 cells after 16 hrs by mass spectrophotometry; type: ADME, cell-based; settings: nci-h1299, 16 h

SMILES	inhibition [1] [%]	IC50 [2] [µM]	IC50 [3] [µM]	inhibition [4]	inhibition [5]	solubility [6] [µg/mL]	inhibition [7]	inhibition [8]	Activity [9]	Activity [10]	Activity [11]	fold change (FC) [12]	fold change (FC) [13]	fold change (FC) [14]	inhibition [15]	Drug metabolism [16]
CN(C)CCOCCOCCOCCOCCOCC(=O)Nc1ccc(NC(=S)NC(=O)c2ccc(C(C)(C)C)cc2)cc1.Cl	29.6	> 90	> 60	inactive	inactive	> 1.34	inactive									
CN(C)CCCC(=O)Nc1ccc(NC(=S)NC(=O)c2ccc(C(C)(C)C)cc2)cc1.Cl	85.2	12.8	35.8	inactive	Active	0.57	Active									
CCCCc1ccc(C(=O)NC(=S)Nc2ccc(NC(=O)CCCCN(C)C)cc2)cc1.Cl	56.3	8.6	46.3					inactive	Toxic	Toxic	Toxic	0.93	0.91	0.28	inactive	
CN(C)CCCCC(=O)Nc1ccc(NC(=S)NC(=O)c2ccc(C(C)(C)C)cc2)cc1.Cl	73.9			Active	Active	0.74	Active	Active	Toxic						Active	Active
